Reference: ChEMBL document CHEMBL2429772, “Selective arylsulfonamide inhibitors of ADAM-17: hit optimization and activity in ovarian cancer cell models” (J Med Chem, 2013)

Tests used:
[1] = biological target: Matrix metalloproteinase-9 (Homo sapiens, UniProt P14780); assay: Inhibition of recombinant human MMP-9 using Mca-Lys-Pro-Leu-Gly-Leu-Dap(Dnp)-Ala-Arg-NH2 as substrate incubated for 4 hrs measured every 15 secs for 20 mins by fluorimetric assay
In short: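 Pro-MMP-9 was activated with 1 mM APMA for 1 h at 37 °C and used at 1.3 nM final. Inhibitor was incubated with enzyme for 4 h at 25 °C in Tris 50 mM pH 7.5, NaCl 150 mM, CaCl2 10 mM, 0.05% Brij-35, 1% DMSO. Substrate was at 2 µM final, ex 325/em 400 nm, in duplicate. IC50 was obtained from vi/vo = 1/(1+[I]/IC50).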

[2] = biological target: T1, Disintegrin and metalloproteinase domain-containing protein 10 (Homo sapiens, UniProt O14672); assay: Inhibition of recombinant human ADAM-10 using Mca-Lys-Pro-Leu-Gly-Leu-Dap(Dnp)-Ala-Arg-NH2 as substrate incubated for 1 hr measured every 15 secs for 20 mins by fluorimetric assay
T1 sequence (O14672 whole entry): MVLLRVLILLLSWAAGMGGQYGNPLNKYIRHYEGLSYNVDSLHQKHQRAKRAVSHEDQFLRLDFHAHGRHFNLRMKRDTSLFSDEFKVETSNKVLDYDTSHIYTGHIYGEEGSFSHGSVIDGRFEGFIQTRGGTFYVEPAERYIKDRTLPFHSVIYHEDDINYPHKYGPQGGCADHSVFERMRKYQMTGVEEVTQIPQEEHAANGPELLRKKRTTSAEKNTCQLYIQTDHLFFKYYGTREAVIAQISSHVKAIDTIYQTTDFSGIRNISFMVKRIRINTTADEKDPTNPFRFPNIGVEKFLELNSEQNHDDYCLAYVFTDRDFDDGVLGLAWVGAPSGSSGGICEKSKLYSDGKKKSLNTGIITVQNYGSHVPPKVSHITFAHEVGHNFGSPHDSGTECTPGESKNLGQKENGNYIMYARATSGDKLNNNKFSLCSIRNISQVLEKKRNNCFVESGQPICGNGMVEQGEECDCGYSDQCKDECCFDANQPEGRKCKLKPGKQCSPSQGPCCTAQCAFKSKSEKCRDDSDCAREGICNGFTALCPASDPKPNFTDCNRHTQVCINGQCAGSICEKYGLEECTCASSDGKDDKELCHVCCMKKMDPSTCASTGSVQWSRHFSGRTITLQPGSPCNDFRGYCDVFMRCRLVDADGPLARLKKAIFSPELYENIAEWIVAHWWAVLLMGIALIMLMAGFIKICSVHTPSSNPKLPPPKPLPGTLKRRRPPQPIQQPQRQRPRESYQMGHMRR
In short: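 Enzyme at 20 nM final was preincubated with inhibitor for 1 h at 37 °C in pH 9 buffer (Tris 25 mM, ZnCl2 25 µM, 0.005% Brij-35). Substrate was at 10 µM final. Fluorescence (ex 325/em 400 nm) was followed for initial velocity, in duplicate. IC50 was calculated with vi/vo = 1/(1+[I]/IC50).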

[3] = biological target: Matrix metalloproteinase-14 (Homo sapiens, UniProt P50281); assay: Inhibition of recombinant human MMP-14 catalytic domain using Mca-Lys-Pro-Leu-Gly-Leu-Dap(Dnp)-Ala-Arg-NH2 as substrate incubated for 4 hrs measured every 15 secs for 20 mins by fluorimetric assay
In short: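 MMP-14 catalytic domain was used at 1.0 nM final with no activation step. It was incubated with inhibitor for 4 h at 25 °C in Tris 50 mM pH 7.5 buffer with NaCl 150 mM, CaCl2 10 mM, 0.05% Brij-35 and 1% DMSO. Substrate was at 2 µM final, ex 325/em 400 nm, duplicate wells. IC50 was fitted by vi/vo = 1/(1+[I]/IC50).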

[4] = biological target: 72 kDa type IV collagenase (Homo sapiens, UniProt P08253); assay: Inhibition of recombinant human MMP-2 using Mca-Lys-Pro-Leu-Gly-Leu-Dap(Dnp)-Ala-Arg-NH2 as substrate incubated for 4 hrs measured every 15 secs for 20 mins by fluorimetric assay
In short: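 Pro-MMP-2 was activated with 2 mM APMA for 1 h at 37 °C and used at 0.56 nM final. It was preincubated with inhibitor for 4 h at 25 °C in Tris 50 mM pH 7.5 buffer containing NaCl, CaCl2, Brij-35 and 1% DMSO. Substrate was at 2 µM final, ex 325/em 400 nm, run in duplicate. IC50 was taken from initial-velocity ratios, vi/vo = 1/(1+[I]/IC50).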

Interstitial collagenase = biological target: T2, Interstitial collagenase (Homo sapiens, UniProt P03956); assay: Inhibition of recombinant human MMP-1 using Mca-Lys-Pro-Leu-Gly-Leu-Dap(Dnp)-Ala-Arg-NH2 as substrate incubated for 4 hrs measured every 15 secs for 20 mins by fluorimetric assay
T2 sequence (P03956 whole entry): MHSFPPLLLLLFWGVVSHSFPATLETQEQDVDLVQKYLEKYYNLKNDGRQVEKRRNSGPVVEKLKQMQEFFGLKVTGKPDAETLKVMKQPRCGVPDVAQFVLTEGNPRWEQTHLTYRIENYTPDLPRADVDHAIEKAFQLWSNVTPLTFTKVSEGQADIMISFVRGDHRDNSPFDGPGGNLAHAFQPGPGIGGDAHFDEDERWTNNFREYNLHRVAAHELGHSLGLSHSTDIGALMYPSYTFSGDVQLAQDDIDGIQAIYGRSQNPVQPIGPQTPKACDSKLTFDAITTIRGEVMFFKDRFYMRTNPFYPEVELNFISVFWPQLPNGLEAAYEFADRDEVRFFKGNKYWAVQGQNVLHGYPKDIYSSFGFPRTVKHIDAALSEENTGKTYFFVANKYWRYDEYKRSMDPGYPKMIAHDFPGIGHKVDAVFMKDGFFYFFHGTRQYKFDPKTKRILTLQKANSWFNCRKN
In short: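 Pro-MMP-1 was activated with 2 mM APMA for 2 h at 37 °C. Enzyme (2.0 nM final) was incubated with inhibitor in Tris 50 mM pH 7.5, NaCl 150 mM, CaCl2 10 mM, 0.05% Brij-35, 1% DMSO for 4 h at 25 °C. Substrate was added at 2 µM final. Fluorescence (ex 325/em 400 nm) was read for initial rates, in duplicate. IC50 came from vi/vo = 1/(1+[I]/IC50).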

[5] = biological target: T3, Disintegrin and metalloproteinase domain-containing protein 17 (Homo sapiens, UniProt P78536); assay: Inhibition of recombinant human ADAM-17 using Mca-Lys-Pro-Leu-Gly-Leu-Dap(Dnp)-Ala-Arg-NH2 as substrate incubated for 30 mins measured every 15 secs for 20 mins by fluorimetric assay
In short: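 Enzyme at 5 nM final was preincubated with inhibitor for 30 min at 37 °C in Tris 25 mM pH 9, ZnCl2 25 µM, 0.005% Brij-35. Substrate was at 2 µM final. Fluorescence increase (ex 325/em 400 nm) gave initial rates, in duplicate. IC50 was derived from vi/vo = 1/(1+[I]/IC50).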

[6] = biological target: T3, Disintegrin and metalloproteinase domain-containing protein 17; assay: Inhibition of ADAM-17 in human SKOV3 cells transfected with luciferase gene assessed as inhibition of pervanadate-induced sALCAM release incubated for 30 mins prior to pervanadate induction measured after 90 mins by ELISA; format: cell-based, SK-OV-3
A2780 = assay: Cytotoxicity against human A2780 cells assessed as cell viability at 0.01 to 10 uM after 24 to 72 hrs by MTT assay; format: cell-based; settings: a2780, 10 µM
[7] = Cytotoxicity against human A2774 cells assessed as cell viability at 0.01 to 10 uM after 24 to 72 hrs by MTT assay; format: cell-based; settings: a2774, 10 µM
SK-OV-3 = assay: Cytotoxicity against human SKOV3 cells transfected with luciferase gene assessed as cell viability at 0.01 to 10 uM after 24 to 72 hrs by MTT assay; format: cell-based; settings: sk-ov-3, 10 µM
[8] = biological target: T3, Disintegrin and metalloproteinase domain-containing protein 17; assay: Inhibition of ADAM-17 in human A2780 cells assessed as inhibition of EGF-induced sALCAM release incubated for 30 mins prior to EGF induction measured after 18 hrs by ELISA; format: cell-based
[9] = biological target: T3, Disintegrin and metalloproteinase domain-containing protein 17; assay: Inhibition of ADAM-17 in human A2780 cells assessed as inhibition of pervanadate-induced sALCAM release incubated for 30 mins prior to pervanadate induction measured after 90 mins by ELISA; format: cell-based
[10] = biological target: T3, Disintegrin and metalloproteinase domain-containing protein 17; assay: Inhibition of ADAM-17 in human SKOV3 cells transfected with luciferase gene assessed as inhibition of EGF-induced sALCAM release incubated for 30 mins prior to EGF induction measured after 18 hrs by ELISA; format: cell-based, SK-OV-3
[11] = biological target: T3, Disintegrin and metalloproteinase domain-containing protein 17; assay: Inhibition of ADAM-17 in human A2774 cells assessed as inhibition of EGF-induced sALCAM release incubated for 30 mins prior to EGF induction measured after 18 hrs by ELISA; format: cell-based
[12] = biological target: T3, Disintegrin and metalloproteinase domain-containing protein 17; assay: Inhibition of ADAM-17 in human A2774 cells assessed as inhibition of pervanadate-induced sALCAM release incubated for 30 mins prior to pervanadate induction measured after 90 mins by ELISA; format: cell-based

T3 sequence (P78536 whole entry, the tested form may be a part): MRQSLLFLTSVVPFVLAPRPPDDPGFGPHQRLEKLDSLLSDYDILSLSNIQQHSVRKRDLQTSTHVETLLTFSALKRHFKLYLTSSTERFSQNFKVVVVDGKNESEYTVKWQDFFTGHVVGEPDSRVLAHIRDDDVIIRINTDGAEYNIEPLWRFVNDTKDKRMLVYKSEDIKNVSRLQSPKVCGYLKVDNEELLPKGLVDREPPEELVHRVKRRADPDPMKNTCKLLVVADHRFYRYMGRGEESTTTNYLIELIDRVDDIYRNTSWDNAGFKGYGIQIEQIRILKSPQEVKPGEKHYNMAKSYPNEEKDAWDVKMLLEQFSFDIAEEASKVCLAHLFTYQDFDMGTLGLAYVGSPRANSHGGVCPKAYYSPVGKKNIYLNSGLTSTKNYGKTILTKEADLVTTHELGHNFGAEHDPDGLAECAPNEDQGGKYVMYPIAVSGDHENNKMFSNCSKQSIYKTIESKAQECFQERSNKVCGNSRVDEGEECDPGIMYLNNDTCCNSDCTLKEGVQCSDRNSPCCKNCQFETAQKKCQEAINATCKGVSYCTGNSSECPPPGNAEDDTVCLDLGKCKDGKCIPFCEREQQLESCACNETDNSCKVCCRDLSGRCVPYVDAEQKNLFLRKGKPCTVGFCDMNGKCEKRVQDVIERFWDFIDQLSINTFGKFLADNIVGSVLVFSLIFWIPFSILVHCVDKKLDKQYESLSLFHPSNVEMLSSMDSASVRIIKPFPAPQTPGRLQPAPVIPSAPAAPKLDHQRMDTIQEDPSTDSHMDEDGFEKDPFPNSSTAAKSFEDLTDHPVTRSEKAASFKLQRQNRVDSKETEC
Chain of Matrix metalloproteinase-9 (P14780 whole entry): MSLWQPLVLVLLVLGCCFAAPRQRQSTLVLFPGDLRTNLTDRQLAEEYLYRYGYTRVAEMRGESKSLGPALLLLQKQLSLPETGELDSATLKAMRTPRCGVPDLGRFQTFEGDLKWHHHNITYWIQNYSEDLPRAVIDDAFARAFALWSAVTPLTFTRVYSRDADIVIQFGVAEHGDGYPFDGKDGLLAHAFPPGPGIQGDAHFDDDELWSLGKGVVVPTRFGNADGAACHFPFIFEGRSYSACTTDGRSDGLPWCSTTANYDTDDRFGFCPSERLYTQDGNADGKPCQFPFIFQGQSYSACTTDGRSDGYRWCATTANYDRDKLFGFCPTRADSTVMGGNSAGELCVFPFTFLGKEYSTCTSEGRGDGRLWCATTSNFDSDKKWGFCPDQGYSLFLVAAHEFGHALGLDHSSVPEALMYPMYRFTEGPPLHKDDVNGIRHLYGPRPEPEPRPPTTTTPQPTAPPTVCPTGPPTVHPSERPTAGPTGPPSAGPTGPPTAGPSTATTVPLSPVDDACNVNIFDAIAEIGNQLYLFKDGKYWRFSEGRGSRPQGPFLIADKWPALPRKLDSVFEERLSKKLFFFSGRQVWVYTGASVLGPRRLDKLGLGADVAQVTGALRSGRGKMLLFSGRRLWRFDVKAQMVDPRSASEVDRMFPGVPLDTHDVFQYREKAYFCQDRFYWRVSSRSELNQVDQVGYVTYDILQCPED
Chain of 72 kDa type IV collagenase (P08253 whole entry): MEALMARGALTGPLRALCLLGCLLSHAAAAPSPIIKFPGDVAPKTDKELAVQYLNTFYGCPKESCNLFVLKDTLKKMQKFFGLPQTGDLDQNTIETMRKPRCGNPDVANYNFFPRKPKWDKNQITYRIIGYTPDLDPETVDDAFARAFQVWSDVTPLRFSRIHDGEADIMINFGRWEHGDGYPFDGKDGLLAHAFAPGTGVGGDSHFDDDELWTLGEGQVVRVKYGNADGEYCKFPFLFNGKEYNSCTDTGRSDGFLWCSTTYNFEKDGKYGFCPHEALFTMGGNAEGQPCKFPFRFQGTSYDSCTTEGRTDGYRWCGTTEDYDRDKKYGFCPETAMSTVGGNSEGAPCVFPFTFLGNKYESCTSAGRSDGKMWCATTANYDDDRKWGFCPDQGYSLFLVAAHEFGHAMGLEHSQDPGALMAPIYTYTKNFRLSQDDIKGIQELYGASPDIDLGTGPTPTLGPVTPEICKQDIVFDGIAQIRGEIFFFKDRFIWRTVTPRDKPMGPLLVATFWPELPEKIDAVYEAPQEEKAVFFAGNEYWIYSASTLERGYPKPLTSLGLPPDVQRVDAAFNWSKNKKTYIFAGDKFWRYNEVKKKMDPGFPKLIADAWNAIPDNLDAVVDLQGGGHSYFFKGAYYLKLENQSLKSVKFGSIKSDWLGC

IC50 [1]	IC50 [2]	IC50 [3]	IC50 [4]	IC50 (Interstitial collagenase)	IC50 [5]	IC50 [6]	IC50 [8]	IC50 [9]	IC50 [10]	IC50 [11]	IC50 [12]	Compound	Activity (A2780)	Activity [7]	Activity (SK-OV-3)
51 µM	39 µM	113 µM	1.75 µM	> 500 µM	0.105 µM	5.3 µM	> 10 µM	0.84 µM	> 10 µM	> 10 µM	> 10 µM	O=C(CNS(=O)(=O)c1ccc(OCc2cc(Br)cc(Br)c2)cc1)NO	Non-toxic	Non-toxic	Non-toxic
11 µM	8.2 µM	104 µM	4.1 µM	400 µM	0.043 µM	2.1 µM	> 10 µM	0.825 µM	9.52 µM	> 10 µM	1.39 µM	O=C(NCC[C@@H](NS(=O)(=O)c1ccc(OCc2cc(Br)cc(Br)c2)cc1)C(=O)NO)OCc1ccccc1	Non-toxic	Non-toxic	Non-toxic
